Laboratory results taken from ChEMBL document CHEMBL3856275, “Discovery of Second Generation Reversible Covalent DPP1 Inhibitors Leading to an Oxazepane Amidoacetonitrile Based Clinical Candidate (AZD7986)” (J Med Chem, 2016).
≈ marks a conversion by molar mass, not a printed value.

Experiments:
Dipeptidyl peptidase 1 [1] = target: T1, Dipeptidyl peptidase 1 (Homo sapiens, UniProt P53634); assay: Inhibition of human recombinant DPP1 using Gly-Arg-AMC as substrate preincubated for 30 mins followed by substrate addition by fluorometric assay
T1 sequence (P53634 25-134 limits assumed): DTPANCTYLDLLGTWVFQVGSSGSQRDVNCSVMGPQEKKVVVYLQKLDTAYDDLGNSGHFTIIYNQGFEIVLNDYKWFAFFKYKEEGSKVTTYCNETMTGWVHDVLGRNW
T1 sequence (P53634 231-394 limits assumed): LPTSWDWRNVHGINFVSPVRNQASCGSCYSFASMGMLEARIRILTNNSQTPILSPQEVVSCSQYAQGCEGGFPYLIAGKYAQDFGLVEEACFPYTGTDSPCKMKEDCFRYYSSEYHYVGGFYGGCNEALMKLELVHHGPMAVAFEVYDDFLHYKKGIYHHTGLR
T1 sequence (P53634 395-463 limits assumed): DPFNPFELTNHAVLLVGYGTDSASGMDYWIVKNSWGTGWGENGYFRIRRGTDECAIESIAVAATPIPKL
Method in brief: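 Isolated human recombinant DPP1 was run in a fluorometric assay in piperazine-based buffer. Compound was pre-incubated with enzyme for 30 min at rt, then Gly-Arg-AMC dipeptide substrate was added. Data were curve-fitted to give pIC50, as the mean of at least two experiments.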

[2] = Propionaldehyde reactivity assessed as half life of the compound at pH 7.4 by LC-UV method; format: physicochemical
Dipeptidyl peptidase 1 [3] = target: T1, Dipeptidyl peptidase 1; assay: Inhibition of DPP1 in human U937 cells using Gly-Phe-AFC as substrate preincubated for 60 mins followed by substrate addition by fluorescence assay; format: cell-based, U-937
physchem [4] = settings: octanol/water, pH 7.4
[5] = Protein binding in human plasma at 10 uM after 6 hrs by LC-MS/MS method; format: ADME, cell-free; settings: read-out: PPB (converted)
[6] = Intrinsic clearance in human liver microsomes at 1 uM after 5 to 40 mins by LC-MS/MS method; format: ADME; settings: read-out: CLH
[7] = Intrinsic clearance in rat hepatocytes assessed per 10^6 cells at 1 uM after 10 to 90 mins by LC-MS/MS method; format: ADME, cell-based, Hepatocyte
[8] = Protein binding in rat plasma at 10 uM after 6 hrs by LC-MS/MS method; format: ADME, cell-free; settings: read-out: PPB (converted)
[9] = Apparent permeability across apical to basolateral side in human Caco2 cells at 10 uM after 1 hr by LC-MS method; settings: Caco-2
[10] = Apparent permeability across basolateral to apical side in human Caco2 cells at 10 uM after 1 hr by LC-MS method; settings: Caco-2
[11] = Efflux ratio of apparent permeability across basolateral to apical over apical to basolateral side in human Caco2 cells at 10 uM after 1 hr by LC-MS method; settings: Caco-2
[12] = Intrinsic clearance in human hepatocytes assessed per 10^6 cells at 1 uM after 10 to 90 mins by LC-MS/MS method; format: ADME, cell-based, Hepatocyte
[13] = Intrinsic clearance in dog hepatocytes assessed per 10^6 cells at 1 uM after 10 to 90 mins by LC-MS/MS method; format: ADME, cell-based, Canis lupus familiaris, Hepatocyte
[14] = Clearance in Sprague-Dawley rat at 1 mg/kg, iv or 3 mg/kg, po; format: ADME, organism-based; settings: in vivo
[15] = Volume of distribution at steady state in Sprague-Dawley rat at 1 mg/kg, iv or 3 mg/kg, po; format: ADME, organism-based; settings: in vivo, read-out: Vdss
[16] = Half life in Sprague-Dawley rat at 1 mg/kg, iv or 3 mg/kg, po; format: ADME, organism-based; settings: in vivo
[17] = Oral bioavailability in Sprague-Dawley rat at 3 mg/kg; format: ADME, organism-based; settings: in vivo
[18] = target: Voltage-gated inwardly rectifying potassium channel KCNH2 (Homo sapiens, UniProt Q12809)
Chain of Voltage-gated inwardly rectifying potassium channel KCNH2 (Q12809 whole entry): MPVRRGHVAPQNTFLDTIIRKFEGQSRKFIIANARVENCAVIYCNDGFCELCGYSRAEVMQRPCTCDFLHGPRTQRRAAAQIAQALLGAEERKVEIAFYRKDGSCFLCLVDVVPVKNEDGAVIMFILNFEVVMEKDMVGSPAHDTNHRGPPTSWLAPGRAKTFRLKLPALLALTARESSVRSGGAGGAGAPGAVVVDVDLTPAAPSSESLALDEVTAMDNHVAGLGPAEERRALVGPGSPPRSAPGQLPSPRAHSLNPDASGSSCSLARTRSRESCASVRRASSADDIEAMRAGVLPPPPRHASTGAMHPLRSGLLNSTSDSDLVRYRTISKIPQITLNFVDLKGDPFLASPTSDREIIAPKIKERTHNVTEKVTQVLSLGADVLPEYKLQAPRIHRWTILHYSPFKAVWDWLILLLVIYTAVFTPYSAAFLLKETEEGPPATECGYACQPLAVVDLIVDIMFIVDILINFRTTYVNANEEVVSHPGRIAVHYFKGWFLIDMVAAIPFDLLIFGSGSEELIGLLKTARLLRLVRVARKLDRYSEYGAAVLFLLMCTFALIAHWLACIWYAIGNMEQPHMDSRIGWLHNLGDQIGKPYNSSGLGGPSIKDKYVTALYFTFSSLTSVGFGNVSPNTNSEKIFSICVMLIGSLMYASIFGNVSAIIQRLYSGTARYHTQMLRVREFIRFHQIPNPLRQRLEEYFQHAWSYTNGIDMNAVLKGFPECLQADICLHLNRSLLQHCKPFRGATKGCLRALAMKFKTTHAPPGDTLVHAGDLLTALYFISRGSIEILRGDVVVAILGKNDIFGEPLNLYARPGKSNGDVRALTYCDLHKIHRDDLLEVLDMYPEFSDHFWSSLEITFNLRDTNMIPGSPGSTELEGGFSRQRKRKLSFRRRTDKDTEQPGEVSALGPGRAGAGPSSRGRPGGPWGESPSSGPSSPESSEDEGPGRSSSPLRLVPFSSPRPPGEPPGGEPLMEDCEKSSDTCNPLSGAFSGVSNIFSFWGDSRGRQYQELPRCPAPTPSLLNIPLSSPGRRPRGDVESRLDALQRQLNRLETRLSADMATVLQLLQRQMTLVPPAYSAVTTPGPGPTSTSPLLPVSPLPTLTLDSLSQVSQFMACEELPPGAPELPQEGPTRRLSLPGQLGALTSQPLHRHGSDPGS

physchem [19] = settings: buffer, pH 7.4
[20] = Protein binding in dog plasma at 10 uM after 6 hrs by LC-MS/MS method; format: ADME, cell-free, Canis lupus familiaris; settings: read-out: PPB (converted)

N#Cc1ccc(-c2ccc(C[C@@H](C#N)NC(=O)[C@H]3CCCC[C@H]3N)cc2)cc1
IC50 (Dipeptidyl peptidase 1 [1]): > 10000 nM | half-life [2]: > 50 h

N#Cc1ccc(-c2ccc(C[C@@H](C#N)NC(=O)C3CCCCNC3)cc2)cc1 (mixture of isomers)
IC50 (Dipeptidyl peptidase 1 [1]): 1260 nM | IC50 (Dipeptidyl peptidase 1 [3]): 501 nM | half-life [2]: > 50 h

N#Cc1ccc(-c2ccc(C[C@@H](C#N)NC(=O)[C@@H]3CCCC[C@H]3N)cc2)cc1
IC50 (Dipeptidyl peptidase 1 [1]): 316 nM | IC50 (Dipeptidyl peptidase 1 [3]): 158 nM | half-life [2]: > 50 h

N#C[C@H](Cc1ccc(-c2ncc(C(F)(F)F)cn2)cc1)NC(=O)[C@@H]1CNCCCO1
IC50 (Dipeptidyl peptidase 1 [1]): 200 nM | IC50 (Dipeptidyl peptidase 1 [3]): 200 nM | logD at 10 µM (physchem [4]): 1.1

N#C[C@H](Cc1ccc(-c2ccc(C(F)(F)F)cc2)cc1)NC(=O)[C@@H]1CNCCCO1
IC50 (Dipeptidyl peptidase 1 [1]): 39.8 nM | logD at 10 µM (physchem [4]): 2.8

N#C[C@H](Cc1ccc(-c2ccc3scnc3c2)cc1)NC(=O)[C@@H]1CNCCCO1
IC50 (Dipeptidyl peptidase 1 [1]): 63.1 nM | logD at 10 µM (physchem [4]): 1.5

N#Cc1ccc(-c2ccc(C[C@@H](C#N)NC(=O)[C@H]3CCCC[C@@H]3N)cc2)cc1
IC50 (Dipeptidyl peptidase 1 [1]): 501 nM | IC50 (Dipeptidyl peptidase 1 [3]): 398 nM | half-life [2]: > 50 h

N#Cc1ccc(-c2ccc(C[C@@H](C#N)NC(=O)[C@H]3CNCCCO3)cc2)cc1
IC50 (Dipeptidyl peptidase 1 [1]): 6310 nM | half-life [2]: > 50 h | logD at 10 µM (physchem [4]): 1.2

N#Cc1ccc(-c2ccc(C[C@@H](C#N)NC(=O)[C@@H]3CCC[C@@H]3N)cc2)cc1
IC50 (Dipeptidyl peptidase 1 [1]): 1000 nM | IC50 (Dipeptidyl peptidase 1 [3]): 1260 nM | half-life [2]: > 50 h

Cn1c(=O)sc2ccc(-c3ccc(C[C@@H](C#N)NC(=O)[C@@H]4CNCCCO4)cc3)cc21
fraction unbound at 6 h, 10 µM [5]: 0.07 | microsomal CLint at 1 µM [6]: < 15 µL/min/mg | CLH [7]: < 3.5 µL/min/10^6 cells | fraction unbound at 6 h, 10 µM [8]: 0.05 | IC50 (Dipeptidyl peptidase 1 [1]): 2.51 nM | IC50 (Dipeptidyl peptidase 1 [3]): 3.16 nM | half-life [2]: > 50 h | Papp A→B at 1 h, 10 µM [9]: 11 ×10⁻⁶ cm/s | Papp B→A at 1 h, 10 µM [10]: 51 ×10⁻⁶ cm/s | efflux ratio at 1 h, 10 µM [11]: 4.7 | intrinsic clearance (CLint) [12]: < 3.5 µL/min/10^6 cells | CLH [13]: < 3.5 µL/min/10^6 cells | clearance [14]: 3 mL/min/kg | Vd [15]: 2 L/kg | half-life [16]: 8 h | bioavailability [17]: 26% | IC50 [18]: 23000 nM | solubility kinetic at 2 h (physchem [19]): 170 µM (≈ 74.2 µg/mL) | logD at 10 µM (physchem [4]): 1.5

N#Cc1ccc(-c2ccc(C[C@@H](C#N)NC(=O)[C@@H]3CCCCC[C@@H]3N)cc2)cc1
fraction unbound at 6 h, 10 µM [5]: 0.03 | microsomal CLint at 1 µM [6]: 13 µL/min/mg | CLH [7]: < 3.5 µL/min/10^6 cells | fraction unbound at 6 h, 10 µM [8]: 0.08 | IC50 (Dipeptidyl peptidase 1 [1]): 39.8 nM | IC50 (Dipeptidyl peptidase 1 [3]): 31.6 nM | half-life [2]: > 50 h | Papp A→B at 1 h, 10 µM [9]: 11 ×10⁻⁶ cm/s | Papp B→A at 1 h, 10 µM [10]: 23 ×10⁻⁶ cm/s | efflux ratio at 1 h, 10 µM [11]: 2 | IC50 [18]: 3600 nM | solubility kinetic at 2 h (physchem [19]): 175 µM (≈ 67.6 µg/mL) | logD at 10 µM (physchem [4]): 2

Cn1c(=O)cnc2ccc(-c3ccc(C[C@@H](C#N)NC(=O)[C@@H]4CNCCCO4)cc3)cc21
IC50 (Dipeptidyl peptidase 1 [1]): 25.1 nM | logD at 10 µM (physchem [4]): 0.6

N#Cc1ccc(-c2ccc(C[C@@H](C#N)NC(=O)C3(N)CCOCC3)cc2)cc1
half-life [2]: < 1 h

N#Cc1ccc(-c2ccc(C[C@@H](C#N)NC(=O)[C@@H]3CNCCO3)cc2)cc1
IC50 (Dipeptidyl peptidase 1 [1]): 398 nM | IC50 (Dipeptidyl peptidase 1 [3]): 501 nM | half-life [2]: > 50 h | logD at 10 µM (physchem [4]): 1.4

Cc1noc2ccc(-c3ccc(C[C@@H](C#N)NC(=O)[C@@H]4CNCCCO4)cc3)cc12
IC50 (Dipeptidyl peptidase 1 [1]): 15.8 nM | IC50 (Dipeptidyl peptidase 1 [3]): 15.8 nM | logD at 10 µM (physchem [4]): 1.5

CN1C(=O)C(F)(F)c2ccc(-c3ccc(C[C@@H](C#N)NC(=O)[C@@H]4CNCCCO4)cc3)cc21
IC50 (Dipeptidyl peptidase 1 [1]): 15.8 nM | IC50 (Dipeptidyl peptidase 1 [3]): 15.8 nM | logD at 10 µM (physchem [4]): 1.4

N#C[C@H](Cc1ccc(-c2ccc3oc(=O)n(CC(F)F)c3c2)cc1)NC(=O)[C@@H]1CNCCCO1
fraction unbound at 6 h, 10 µM [5]: 0.07 | microsomal CLint at 1 µM [6]: < 14 µL/min/mg | CLH [7]: < 3.5 µL/min/10^6 cells | fraction unbound at 6 h, 10 µM [8]: 0.06 | IC50 (Dipeptidyl peptidase 1 [1]): 6.31 nM | IC50 (Dipeptidyl peptidase 1 [3]): 6.31 nM | half-life [2]: > 50 h | Papp A→B at 1 h, 10 µM [9]: 8 ×10⁻⁶ cm/s | Papp B→A at 1 h, 10 µM [10]: 80 ×10⁻⁶ cm/s | intrinsic clearance (CLint) [12]: 5 µL/min/10^6 cells | fraction unbound at 6 h, 10 µM [20]: 0.15 | clearance [14]: 4 mL/min/kg | Vd [15]: 2 L/kg | half-life [16]: 7 h | bioavailability [17]: 29% | solubility kinetic at 2 h (physchem [19]): 190 µM (≈ 89.4 µg/mL) | logD at 10 µM (physchem [4]): 1

N#Cc1ccc(-c2ccc(C[C@@H](C#N)NC(=O)[C@@H]3CCCNC3)cc2)cc1
IC50 (Dipeptidyl peptidase 1 [1]): > 10000 nM | logD at 10 µM (physchem [4]): 0.6

CN1C(=O)COc2ccc(-c3ccc(C[C@@H](C#N)NC(=O)[C@@H]4CNCCCO4)cc3)cc21
IC50 (Dipeptidyl peptidase 1 [3]): 12.6 nM | logD at 10 µM (physchem [4]): 1.1

N#Cc1cccc(-c2ccc(C[C@@H](C#N)NC(=O)C3CCCCC3N)cc2)c1 (some centres undefined)
IC50 (Dipeptidyl peptidase 1 [1]): 1000 nM

N#Cc1ccc(-c2ccc(C[C@@H](C#N)NC(=O)[C@H]3CNCCO3)cc2)cc1
IC50 (Dipeptidyl peptidase 1 [1]): > 10000 nM | half-life [2]: > 50 h | logD at 10 µM (physchem [4]): 1.6

N#Cc1ccc(-c2ccc(C[C@@H](C#N)NC(=O)[C@@H]3CCCC[C@@H]3N)cc2)cc1
fraction unbound at 6 h, 10 µM [5]: 0.07 | microsomal CLint at 1 µM [6]: 9.3 µL/min/mg | CLH [7]: < 3.5 µL/min/10^6 cells | fraction unbound at 6 h, 10 µM [8]: 0.12 | IC50 (Dipeptidyl peptidase 1 [1]): 39.8 nM | IC50 (Dipeptidyl peptidase 1 [3]): 39.8 nM | half-life [2]: > 50 h | Papp A→B at 1 h, 10 µM [9]: 11 ×10⁻⁶ cm/s | Papp B→A at 1 h, 10 µM [10]: 36 ×10⁻⁶ cm/s | solubility kinetic at 2 h (physchem [19]): 175 µM (≈ 65.2 µg/mL) | logD at 10 µM (physchem [4]): 1.6

Cn1c(=O)ccc2ccc(-c3ccc(C[C@@H](C#N)NC(=O)[C@@H]4CNCCCO4)cc3)cc21
IC50 (Dipeptidyl peptidase 1 [1]): 12.6 nM | IC50 (Dipeptidyl peptidase 1 [3]): 12.6 nM | logD at 10 µM (physchem [4]): 1.1

N#Cc1ccc(-c2ccc(C[C@@H](C#N)NC(=O)[C@H]3CCCNC3)cc2)cc1
IC50 (Dipeptidyl peptidase 1 [1]): > 10000 nM | logD at 10 µM (physchem [4]): 0.2

N#Cc1ccc(-c2ccc(C[C@@H](C#N)NC(=O)C3CNCCCO3)cc2)cc1 (mixture of isomers)
IC50 (Dipeptidyl peptidase 1 [1]): 63.1 nM | half-life [2]: > 50 h | logD at 10 µM (physchem [4]): 1.1

CN1C(=O)Cc2ccc(-c3ccc(C[C@@H](C#N)NC(=O)C4(N)CCOCC4)cc3)cc21
IC50 (Dipeptidyl peptidase 1 [3]): 1.58 nM
